A value given as a limit tells only on which side of the number the result lay.

For 21 compounds, IC50 and inhibition in vivo results are on record in ChEMBL document CHEMBL1142371, “Synthesis and biological evaluation of imidazol-2-one derivatives as potential antitumor agents” (Bioorg Med Chem, 2008).

The test system of experiment [1] is A549. As to the kind of experiment: Cytotoxicity against human A549 cells after 48 hrs by MTT assay. Format: functional, cell-based. The conditions noted are these: A549, 48 h. The gist of the method: (§1)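 MTT read-out after 48 h drug exposure; MTT then added for a further 4 h at 37 °C, formazan dissolved in DMSO, absorbance at 570 nm. Triplicate wells in three independent experiments; IC50 = concentration giving 50% inhibition of cell viability, values are means of three experiments.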
Background: Tetrazolium dyes change colour on reduction, which living cells bring about.

Experiment [2] is described as follows: Cytotoxicity against multidrug-resistant human K562R cells after 48 hrs by MTT assay. The conditions noted are these: K-562R. Format: functional, cell-based. The gist of the method: as §1
Experiment [3] is described as follows: Cytotoxicity against human ECA109 cells after 48 hrs by MTT assay. Format: functional, cell-based. The conditions noted are these: ECa-109, 48 h. The gist of the method:
as §1

The subject of experiment [4] is HL-60. As to the kind of experiment: Cytotoxicity against human HL60 cells after 48 hrs by MTT assay. Format: functional, cell-based. The conditions noted are these: HL-60, 48 h. Summed up: as §1
The test system of experiment [5] is PC-3. Kind of experiment: Cytotoxicity against human PC3 cells after 48 hrs by MTT assay. Format: functional, cell-based. The conditions noted are these: PC-3, 48 h. The gist of the method: as §1
Experiment [6] concerns MCF7. Kind of experiment: Cytotoxicity against human MCF7 cells after 48 hrs by MTT assay. Format: functional, cell-based. The conditions noted are these: MCF7, 48 h. Summed up: as §1
Experiment [7] relates to K562. As to the kind of experiment: Cytotoxicity against human K562 cells after 48 hrs by MTT assay. Format: functional, cell-based. The conditions noted are these: K562, 48 h. Summed up:
as §1

For experiment [8], the system named is Bel-7402. As to the kind of experiment: Cytotoxicity against human BEL-7402 cells after 48 hrs by MTT assay. Format: functional, cell-based. The conditions noted are these: Bel-7402, 48 h. The gist of the method:
as §1

The subject of experiment [9] is H22. Kind of experiment: animal or person. The conditions noted are these: Mus musculus, H22, ip, 240 h, read-out: Inhibition.
Experiment [10] relates to CCRF S-180. Kind of experiment: animal or person. The conditions noted are these: Mus musculus, CCRF S-180, ip, 240 h, read-out: Inhibition.

On to `COc1ccc(-c2c[nH]c(=O)n2-c2cc(OC)c(OC)c(OC)c2)cc1`, for which the IC50 in experiment [1] was above 50 µM; in experiment [2], above 50 µM; in experiment [3] it was above 50 µM; in [4], 19.8 µM; in experiment [5], above 50 µM.
For `COc1ccc(-c2cn(C(C)=O)c(=O)n2-c2cc(OC)c(OC)c(OC)c2)cc1OC`, the IC50 in [1] is above 50 µM; in [2] it was above 50 µM; in experiment [3], above 50 µM; in experiment [6], above 50 µM; in [7], 43.4 µM; in experiment [4] it was 12.2 µM. The IC50 in [5] and in [8] was above 50 µM throughout.
As for `COc1ccc(-c2cn(C(=O)Nc3cc(OC)c(OC)c(OC)c3)c(=O)n2-c2cc(OC)c(OC)c(OC)c2)cc1OC`, the IC50 in experiment [1] is above 50 µM; in experiment [2] it was above 50 µM; in experiment [3] it was above 50 µM; in experiment [6] it was above 50 µM; in experiment [7] it was above 50 µM; in experiment [4], 6.5 µM. Moreover, the IC50 in experiment [5] and in experiment [8] was above 50 µM in each case.
As for `COc1ccc(-c2cn(C(=O)Nc3cc(OC)c(OC)c(OC)c3)c(=O)n2-c2cc(OC)c(OC)c(OC)c2)cc1[N+](=O)[O-]`, the IC50 in experiment [1] was above 50 µM; in [2], above 50 µM; in [3], above 50 µM; in experiment [7], 7.2 µM; in experiment [4], 19.7 µM; in experiment [5], above 50 µM.
For `COc1ccc(-c2cn(C(C)=O)c(=O)n2-c2cc(OC)c(OC)c(OC)c2)cc1[N+](=O)[O-]`, the IC50 in experiment [1] was 40.9 µM; in experiment [2] it was above 50 µM; in [3], 30.8 µM; in [6], above 50 µM; in experiment [7] it was above 50 µM; in experiment [4], 5.6 µM. Moreover, the concentration for half-maximal inhibition (IC50) worked out at 30.3 µM in [5] and 35.7 µM in experiment [8].
Regarding `COc1ccc(-c2cn(C(=O)Nc3cc(OC)c(OC)c(OC)c3)c(=O)n2-c2cc(OC)c(OC)c(OC)c2)cc1O`, the IC50 in experiment [1] was above 50 µM; in [2] it was above 50 µM; in [3], above 50 µM; in experiment [7], above 50 µM; in experiment [4], 15.4 µM; in experiment [5], above 50 µM.
Regarding `COc1cc(-n2c(-c3ccccc3)cn(C(C)=O)c2=O)cc(OC)c1OC`, the IC50 in experiment [1] was above 50 µM; in experiment [2], 9.6 µM; in experiment [3], above 50 µM; in experiment [6], above 50 µM; in [7], above 50 µM; in experiment [4], 5.6 µM. In addition, the IC50 in [5] and in experiment [8] was above 50 µM each time.
Turning to `COc1ccc(-c2cn(C(=O)Nc3cc(OC)c(OC)c(OC)c3)c(=O)n2-c2cc(OC)c(OC)c(OC)c2)cc1`, the IC50 in experiment [1] is above 50 µM; in [2] it was 3.5 µM; in experiment [3], above 50 µM; in experiment [6], above 50 µM; in experiment [7], 3.8 µM; in experiment [4], 5.4 µM. Besides, the values for the IC50 in experiment [5] and in [8] were 49.7 µM and above 50 µM, respectively.
`COc1ccc(-c2c[nH]c(=O)n2-c2cc(OC)c(OC)c(OC)c2)cc1N`: the IC50 in experiment [1] is above 50 µM; in experiment [2] it was above 50 µM; in experiment [3], above 50 µM; in experiment [6], above 50 µM; in [7] it was 49.2 µM; in experiment [4], 10.3 µM. Moreover, the IC50 is 49.8 µM in experiment [5] and above 50 µM in experiment [8].
Turning to `COc1cc(-n2c(-c3ccc([N+](=O)[O-])cc3)cn(C(C)=O)c2=O)cc(OC)c1OC`, the IC50 in experiment [1] is 49.6 µM; in experiment [2], 49.6 µM; in experiment [3], above 50 µM; in experiment [6] it was above 50 µM; in experiment [7] it was 26.6 µM; in experiment [4], 7.2 µM. In addition, the IC50 in experiment [5] was 32.9 µM; in [8], above 50 µM.
With `COc1cc(-n2c(-c3ccc(F)cc3F)cn(C(C)=O)c2=O)cc(OC)c1OC`, the IC50 in [1] is 24.1 µM; in experiment [2], above 50 µM; in experiment [3], above 50 µM; in experiment [6] it was 49.3 µM; in experiment [7] it was above 50 µM; in [4], 7.6 µM. Besides, the IC50 in experiment [5] was determined as 34.3 µM; in experiment [8] it was 36.2 µM.
Regarding `COc1ccc(-c2cn(C(=O)Nc3cc(OC)c(OC)c(OC)c3)c(=O)n2-c2cc(OC)c(OC)c(OC)c2)cc1N`, the IC50 in experiment [1] was 11.1 µM; in [2] it was 9.4 µM; in experiment [3] it was above 50 µM; in [6], above 50 µM; in experiment [7] it was 5.8 µM; in experiment [4] it was 3.1 µM. For the same compound, the IC50 is 10 µM in experiment [5] and 10.1 µM in experiment [8].
Regarding `COc1cc(-n2c(-c3ccc(Cl)cc3)cn(C(C)=O)c2=O)cc(OC)c1OC`, the IC50 in experiment [1] is above 50 µM; in experiment [3], above 50 µM; in [7], above 50 µM; in experiment [4], 4.9 µM.
As to `COc1ccc(-c2c[nH]c(=O)n2-c2cc(OC)c(OC)c(OC)c2)cc1OC`, the IC50 in experiment [1] was above 50 µM; in experiment [2], above 50 µM; in [3] it was above 50 µM; in experiment [4], 38.8 µM; in experiment [5] it was above 50 µM.
Regarding `COc1cc(-n2c(-c3ccc(O)cc3)c[nH]c2=O)cc(OC)c1OC`, the IC50 in [1] was above 50 µM; in experiment [2] it was above 50 µM; in experiment [3] it was above 50 µM; in experiment [6], above 50 µM; in experiment [7], above 50 µM; in [4] it was 20 µM. The IC50 in [5] is 30.2 µM; in [8], above 50 µM.
Turning to `COc1ccc(-c2c[nH]c(=O)n2-c2cc(OC)c(OC)c(OC)c2)cc1[N+](=O)[O-]`, the IC50 in [1] was above 50 µM; in [2], above 50 µM; in experiment [3], above 50 µM; in experiment [4], 14.3 µM; in [5], above 50 µM.
With `COc1ccc(-c2cn(C(C)=O)c(=O)n2-c2cc(OC)c(OC)c(OC)c2)cc1`, the IC50 in experiment [1] was 17.8 µM; in [2] it was 9.5 µM; in [3], above 50 µM; in experiment [6], above 50 µM; in [7], 0.2 µM; in experiment [4] it was 5.5 µM. The IC50 in experiment [5] was 19.7 µM; in [8], 9.5 µM.
In the case of `COc1cc(NC(=O)n2cc(-c3ccc(O)cc3)n(-c3cc(OC)c(OC)c(OC)c3)c2=O)cc(OC)c1OC`, the IC50 in experiment [1] was 2.5 µM; in experiment [2], above 50 µM; in [3] it was above 50 µM; in [6], above 50 µM; in experiment [7], 10.4 µM; in experiment [4], 6.3 µM. Also, the IC50 in [5] was 3 µM; in experiment [8] it was above 50 µM.
With `COc1ccc(-c2cn(C(C)=O)c(=O)n2-c2cc(OC)c(OC)c(OC)c2)cc1N`, the IC50 is 1.1 µM in experiment [1]; 49.3 µM in [2]; above 50 µM in experiment [3]; 43.4 µM in experiment [6]; 0.5 µM in [7]; 0.4 µM in [4]. In addition, the IC50 is 21.4 µM in experiment [5] and 0.6 µM in experiment [8].
With `O=P1(N(CCCl)CCCl)NCCCO1` (stereo unspecified) [CYCLOPHOSPHAMIDE ANHYDROUS], the figures for the inhibition in vivo at 30 mg/kg/day in experiment [9] and in [10] were 36.2% and 63.5%, respectively.
`CC(=O)O[C@@]12CO[C@@H]1C[C@H](O)[C@@]1(C)C(=O)[C@H](O)C3=C(C)[C@@H](OC(=O)[C@H](O)[C@@H](NC(=O)OC(C)(C)C)c4ccccc4)C[C@@](O)([C@@H](OC(=O)c4ccccc4)[C@H]21)C3(C)C` [DOCETAXEL]: the IC50 in [1] stood at 1.7 µM; in experiment [6], 4 µM; in [7] it was 8.5 µM; in experiment [5], 54.8 µM.

As a reminder, the IC50 is the concentration that inhibits the measured activity by half.
